# High-throughput results (PubChem)
# Compounds with a hit are over-represented: about 2.6% of the library has one in this group of screens.
# SMARCA2 act – SMARCA2 function activation, primary screen; MG213 cells, MMTV-luciferase reporter, dexamethasone, overnight; activation, % at 9.1 µM; 1% of 370,000 active; AID 652017; in the data active = activation above about 7.8%;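 note: 0% = vehicle wells and 100% = reference activator wells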
# esBAF inh – SWI/SNF esBAF complex inhibition; 2% of 350,000 active; mouse ES cells, Bmi1-luciferase knock-in reporter, 24 h; 100% = twice the neutral-well signal; reporter increase, % at 12.5 µM; in the data active = activation above about 40%;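 note: 0% = median of the plate's neutral control wells and 100% = double that signal; a rise in the Bmi1 reporter signal indicates esBAF inhibition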
# ARFGAP1 inh – inhibits rat ARF GTPase activating protein 1; Q62848; Arfgap1-stimulated ARF1 GTP hydrolysis, GDP FP detection; inhibition, % at 16.5 µM; 0.26% of 360,000 active; AID 651572;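 active = inhibition above a per-plate limit, mean inhibition of low control wells plus 3 SD, cut at about 25% in these data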;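 note: 0% = DMSO wells with enzyme and 100% = wells lacking Arfgap1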
#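 Material: truncated rat Arfgap1 GAP domain; Incubation: compound-enzyme preincubation 20 min, reaction 120 min, detection 60 min, 25 °C; Read-out: percent inhibition of Arfgap1-stimulated GTP hydrolysis; Technique: FP, GDP Alexa 633 tracer displaced from anti-GDP antibody, 620/688 nm; Controls: No-Arfgap1 wells (100%) versus DMSO full-reaction wells (0%); Replication: single well per compound.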
# ASAP1 GAP inh – inhibitors of human ASAP1 ArfGAP activity. ASAP1-stimulated ARF1 GTP hydrolysis, GDP FP detection. inhibition, % at 16.5 µM. 0.19% of 360,000 active. AID 624377; in the data active = inhibition above about 25%;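 note: 0% = vehicle with enzyme and substrate and 100% = no enzyme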
# Target sequence (Q9ULH1 325-724 limits assumed): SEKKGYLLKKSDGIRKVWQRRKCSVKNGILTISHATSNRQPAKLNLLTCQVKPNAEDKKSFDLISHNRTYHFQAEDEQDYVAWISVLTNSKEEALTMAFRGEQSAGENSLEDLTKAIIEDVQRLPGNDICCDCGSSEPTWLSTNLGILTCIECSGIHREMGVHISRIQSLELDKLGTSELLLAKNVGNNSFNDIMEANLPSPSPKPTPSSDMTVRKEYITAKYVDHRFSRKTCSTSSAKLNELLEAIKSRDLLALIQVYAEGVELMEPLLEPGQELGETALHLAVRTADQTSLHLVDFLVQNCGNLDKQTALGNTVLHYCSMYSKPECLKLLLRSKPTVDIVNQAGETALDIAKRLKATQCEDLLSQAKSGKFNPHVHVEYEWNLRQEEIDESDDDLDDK
# An asterisk follows results filed as active; ? = inconclusive; · = no result given.
SMILES,SMARCA2 act,esBAF inh,ARFGAP1 inh,ASAP1 GAP inh
Cc1ccc(NC(=O)COC(=O)c2nn(-c3ccc(Cl)cc3)cc2O)cc1,2,49*,1,4
CC(C)(C)c1ccc(OC(=O)N2CCOCC2)cc1,4,45*,-2,9
CC(=O)Nc1ccc(-c2ccccc2)s1,-2,-10,0,-9
Cc1noc(C)c1S(=O)(=O)N(C)C[C@@H]1Oc2ccc(NC(=O)Nc3ccc(F)cc3)cc2CC(=O)N([C@H](C)CO)C[C@@H]1C,·,-5,·,·
Cc1ccc2c(COC(=O)c3ccc(C)c(C)c3)cc(=O)oc2c1,-2,46*,-2,10
CC(=O)c1cccc(Nc2ccc(Br)cc2)c1,6,54*,11,3
CN1C(=O)c2cc(NC(=O)Nc3ccc(F)cc3)ccc2OC[C@H]2O[C@H](CC(=O)NC3CCC3)CC[C@@H]21,·,6,·,·
O=C(NCc1ccc(F)cc1)[C@@H]1N[C@@H]2c3ccc(-c4ccccc4)c(=O)n3C[C@@H]2[C@H]1CO,·,1,·,·
c1cncc(-c2noc(CC3CCCCC3)n2)c1,-2,42*,-1,1
CCCCOc1ccc(-c2nnc(N)s2)cc1,6,·,-3,12
C[C@H](CO)N1C[C@H](C)[C@@H](CN(C)Cc2cccc(C(=O)O)c2)Oc2cc(C3=CCCCC3)ccc2S1(=O)=O,·,-1,·,·
CO[C@@H]1CN(C)C(=O)c2ccc(NC(=O)Nc3ccccc3F)cc2OC[C@H](C)NC[C@@H]1C,·,4,·,·
Nc1ccc2oc(-c3ccccc3Cl)cc(=O)c2c1O,6,60*,-3,-4
O=C(OCc1ccccc1)N1CCC2CC1c1cc(N3CCOCC3)ccc12 (configuration not stated),2,36,11,7
O=C(Nc1ccc(N2CCCC2)cc1)c1cccc(Cl)c1Cl,2,85*,12,4
O=C(CN1CCOCC1)N/N=C/c1cc2ccccc2nc1Cl,2,·,-2,-2
CN(C)CCNc1ccc2nnn3c4ccc(O)cc4c(=O)c1c23,4,·,5,-10
Nc1nnc(-c2cc3ccccc3oc2=O)s1,7.9*,26,0,15
CCCc1cc2c(=O)c(-c3ccc4c(c3)OCCO4)coc2cc1OC(=O)c1ccco1,6,81*,-3,13
CCC(=O)N1C[C@H](C)[C@@H](OC)CN(C)C(=O)c2ccc(NC(=O)c3cnccn3)cc2OC[C@H]1C,·,1,·,·
C[C@@H]1CCCCO[C@H](CN(C)C(=O)Cc2ccccc2)[C@@H](C)CN([C@@H](C)CO)C(=O)c2cc(NC(=O)NC3CCCCC3)ccc2O1,·,-5,·,·
c1ccc(-c2csc(N3CCN(c4ccccn4)CC3)n2)cc1,1,61*,12,4
COc1ccc(S(=O)(=O)N[C@H]2C=C[C@@H](CC(=O)N3CCc4ccccc4C3)O[C@H]2CO)cc1,·,1,·,·
O=C(Nc1ccc(F)cc1)c1c(Cl)nc2ccccn12,0,50*,-5,-6
C[C@@H]1CCCCO[C@H](CN(C)S(=O)(=O)c2cn(C)cn2)[C@@H](C)CN([C@@H](C)CO)C(=O)c2cc(NC(=O)Nc3ccc4c(c3)OCO4)ccc2O1,·,40,·,·
SMILES,SMARCA2 act,esBAF inh,ARFGAP1 inh,ASAP1 GAP inh
Cc1ccc(-c2csc3nc(CN(C)Cc4ccccc4)[nH]c(=O)c23)cc1,-2,0,12,11
CCn1cc(Br)c(C(=O)Nc2ccc(Cl)c(Cl)c2)n1,-4,65*,5,8
O=S(=O)(/N=C(/Nc1nc2ccccc2s1)c1ccccc1)c1ccc(F)cc1,5,50*,-5,3
Cc1cc(C)n(-c2nc(-c3cccc(Cl)c3)cs2)n1,3,49*,-8,8
CCN1C(=O)/C(=C2\C=Cc3ccccc3N2CC)SC1=S,-4,4,2,-9
CO[C@H]1CC[C@@H]2CCOc3ccc(C#N)cc3C(=O)N(C)C[C@H](c3ccccc3)CC(=O)N(C)C[C@@H]1O2,·,-4,·,·
CC/C(=N\Nc1nncc2ccccc12)c1ccc(F)cc1,5,41*,0,-7
COc1ccc(/C=C/c2ccc3c(Br)ccc(O)c3n2)cc1,-2,?,9,5
O=C1C=C(c2cc3ccccc3s2)CCC1,3,74*,13,0
O=C(/C=C/NNC(=O)c1ccccc1O)c1ccccc1,-1,61*,11,-1
O=C(Nc1cc(F)ccc1F)N1C[C@@H]2[C@H](c3ccccc31)[C@@H](CO)N2Cc1cccnc1,·,-1,·,·
CN(C)C(=O)[C@@H]1[C@@H](CO)[C@@H]2Cn3c(ccc(-c4ccccc4F)c3=O)[C@H]1N2C(=O)c1cccnc1,·,-1,·,·
Cc1noc(C)c1NC(=O)NCC[C@H]1CC[C@H](NC(=O)Nc2cccc(F)c2)[C@H](CO)O1,·,6,·,·
C[C@@H]1CN([C@H](C)CO)C(=O)c2cccc(NC(=O)C3CCOCC3)c2O[C@@H]1CN(C)S(=O)(=O)c1cn(C)cn1,·,-6,·,·
C[C@H](CO)N1C[C@H](C)[C@@H](CN(C)C)Oc2c(NC(=O)Nc3ccccc3)cccc2C1=O,·,-3,·,·
